According to ChEMBL document CHEMBL5154683, “A 5-FU Precursor Designed to Evade Anabolic and Catabolic Drug Pathways and Activated by Pd Chemistry In Vitro and In Vivo” (J Med Chem, 2022):

How the values were obtained:
[1] = Tmax in female Wistar Han rat at 1000 mg/kg, po administered as single dose measured upto 24 hrs; assay type: ADME, organism-based; conditions: in vivo
Procedure, shortened: (§1)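 Single oral dose 1000 mg/kg in male and female rats, dosing volume 10 mL/kg (n = 6); animals observed 14 days with clinical checks, functional/neurobehavioral tests and body weight, necropsy on d15; exposure parameters from the toxicokinetic arm of this study.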

[2] = Half life in male Wistar Han rat at 1 mg/kg, iv administered as single dose measured upto 24 hrs; assay type: ADME, organism-based; conditions: in vivo
Procedure, shortened: (§2)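 Male jugular-vein-cannulated Wistar Han rats, 263–319 g, single dose. IV: 1 mg/kg as 2 mL/kg of 0.5 mg/mL in 5% DMSO/95% HPCD (20% w/v), not fasted. PO: 10 mg/kg as 5 mL/kg of 2 mg/mL suspension in 5% DMSO/95% tween 80/HPCD vehicle, fasted overnight. Serial cannula blood sampling 0.083/0.25–24 h (n = 3/route); parent quantified by QToF against calibration curve.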

[3] = Apparent permeability across apical to basolateral side in human Caco-2 cells at 10 uM measured after 120 mins by LC-MS/MS analysis; assay type: ADME, cell-based
Procedure, shortened: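 Caco-2 cells (P40-60) seeded at 1 × 10⁵ cells/cm² on Transwells, used on day 20; rinsed and equilibrated 40 min in HBSS pH 7.4. Compound at 10 μM in HBSS, 1% v/v DMSO, added apically (A–B) or basolaterally (B–A); 120 min at 37 °C, 5% CO₂. Lucifer yellow monitored monolayer integrity; LC-MS/MS with eight-point calibration; recovery from C₀ and both compartments.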

[4] = Prodrug conversion in PBS buffer assessed as 5-Fluorouracil formation by measuring retention time at 100 uM in presence of Pd-resin measured upto 1 hr by UPLC analysis; assay type: ADME
Procedure, shortened: (§3)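 Prodrug (100 μM in PBS, pH 7.4) shaken at 1200 rpm, 37 °C with 1 mg/mL Pd resins (30 μm). Sampled at 10, 20, 40 min, 1, 3, 6, 24 and 48 h; analyzed by reverse-phase UPLC (C18, 60 °C, UV 254 nm), products identified by retention time against authentic standards.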

[5] = AUC (0 to infinity) in maleWistar Han rat at 1000 mg/kg, po administered as single dose measured upto 24 hrs; assay type: ADME, organism-based; design: time < 24 hrs, dose 1000 mg/kg, route po; conditions: male, Wistar Han, in vivo; procedure, shortened: as §1
[6] = Stability in human hepatocytes assessed as parent compound remaining at 10 uM measured after 60 mins by UPLC analysis; assay type: ADME, cell-based, Hepatocyte; conditions: read-out: Stability
Procedure, shortened: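 Cryopreserved male Sprague–Dawley rat or male human hepatocytes (0.5 × 10⁶ cells/mL) in Leibovitz buffer with 10 μM compound, 37 °C, shaken 700 rpm, 60 min. Samples at 0 and 60 min quenched 1:1 with ice-cold acetonitrile; supernatant analyzed by UPLC–QToF MS (positive ion). Hepatocyte-only and buffer-only negatives; verapamil and 7-hydroxycoumarin as viability controls.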

HCT-116 [7] = test: Antiproliferative activity against human HCT-116 cells assessed as reduction in cell viability measured after 5 days by PrestoBlue reagent based assay; assay type: functional; conditions: HCT-116, 120 h
Procedure, shortened: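 Cells in 10% FBS, 2 mM L-glutamine media at 37 °C, 5% CO₂ (HCT116 in McCoy's 5A, BxPC-3 in RPMI). Seeded at 3000 (HCT116) or 2500 (BxPC-3) cells/well and grown 48 h. Medium then replaced with drug-containing medium, 0.1% DMSO, for 5 d. PrestoBlue 10% v/v added for 1 h, fluorescence read ex 540/em 590 nm. Normalised to DMSO-only wells; sigmoidal variable-slope fit; n = 3.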

[8] = Drug metabolism in PBS buffer assessed as dealkylation of parent compound causing metabolite formation at 100 uM in presence of palladium resin; assay type: ADME; procedure, shortened: as §3
[9] = Drug distribution in brain of BALB/c mouse xenografted with human HCT-116 cells at 75 to 150 mg/kg, po administered for 7 days; assay type: ADME, organism-based; conditions: in vivo, 168 h, dose 75-150 mg/kg, time 7 day
[10] = Cmax in male Wistar Han rat at 10 mg/kg, po administered as single dose measured upto 24 hrs; assay type: ADME, organism-based; design: time < 24 hrs, dose 10 mg/kg, route po; conditions: in vivo; procedure, shortened: as §2
[11] = Clearance in male Wistar Han rat at 1 mg/kg, iv administered as single dose measured upto 24 hrs; assay type: ADME, organism-based; conditions: in vivo; procedure, shortened: as §2
[12] = Metabolic stability in rat hepatocytes assessed as half life at 1 uM by LC-MS/MS analysis; assay type: ADME, cell-based, Hepatocyte
Procedure, shortened: (§4)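 Suspended hepatocytes (0.5 × 10⁶ cells/mL) in Williams E medium with 2 mM L-glutamine and 25 mM HEPES at 37 °C, compound added with 0.25% v/v DMSO after preincubation; aliquots quenched into methanol with internal standard at time points, centrifuged, supernatant analyzed by LC-MS/MS; two control compounds included.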

[13] = Plasma protein binding in rat at 5 uM; assay type: ADME, cell-free; conditions: read-out: PPB (converted)
Procedure, shortened: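 Binding of compound at 5 μM measured in rat and human plasma, with compound recovery determined; n = 3.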

[14] = AUC (0 to t) in male Wistar Han rat at 1000 mg/kg, po administered as single dose measured upto 24 hrs; assay type: ADME, organism-based; design: dose 1000 mg/kg, time < 24 hrs, route po; conditions: in vivo; procedure, shortened: as §1
[15] = Metabolic stability in rat hepatocytes assessed as half life at 3 uM by LC-MS/MS analysis; assay type: ADME, cell-based, Hepatocyte; procedure, shortened: as §4
[16] = Mean residence time in male Wistar Han rat at 10 mg/kg, po administered as single dose measured upto 24 hrs; assay type: ADME, organism-based; conditions: in vivo; procedure, shortened: as §2
[17] = Cmax in female Wistar Han rat at 1000 mg/kg, po administered as single dose measured upto 24 hrs; assay type: ADME, organism-based; design: time < 24 hrs, dose 1000 mg/kg, route po; conditions: in vivo; procedure, shortened: as §1
HCT-116 [18] = test: Antiproliferative activity against human HCT-116 cells assessed as reduction in cell viability at 100 uM incubated for 5 days in presence of Pd-resins at 0.8 mg/ml by PrestoBlue dye based assay relative to control; assay type: functional; conditions: time 5 day
Procedure, shortened: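 HCT116 seeded at 750 cells/well and grown 48 h. Medium then replaced with fresh medium with or without Pd resins (20–160 μg per well; 0.2–1.4 mg/mL). Compound added as 5 μL of a 2 mM stock in 2% DMSO/medium, incubated 5 d. PrestoBlue fluorescence read; values normalised to untreated cells within each resin dilution.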

## C#CCOc1ncc(F)c(OCC#C)n1
[1]
  Tmax: 4 h
[2]
  half-life: 0.497 h
[3]
  Papp A→B at 2 h, 10 µM: 28.1 ×10⁻⁶ cm/s
[4]
  Retention_time: 0.78 min
[5]
  AUC(0-inf): 2610 µg·h/mL
[6]
  remaining at 1 h, 10 µM: > 99%
HCT-116 [7]
  EC50: > 100 µM
[8]
  Drug metabolism: Metabolite_Detected
[9]
  Drug uptake: Active
[10]
  Cmax: 3610 ng/mL
[11]
  clearance: 52.1 mL/min/kg
[12]
  half-life at 1 µM: 1.52 h
[13]
  fraction unbound at 5 µM: 0.161
[14]
  AUC(0-t) at 24 h: 1590 µg·h/mL
[15]
  half-life at 3 µM: 6.97 h
[16]
  MRT: 1.86 h
[17]
  Cmax: 83600 ng/mL
HCT-116 [18]
  Activity: 7%
